Assay results as given in paper PMC11904481 (ESMO Open, 2025).

Tested on: patients with locally advanced unresectable or metastatic, relapsed and/or refractory nonhematological malignancies
Test: Phase I safety: adverse events
Type: in vivo, human
Procedure, shortened: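 Adverse events were graded by NCI CTCAE v4.03 across three i.v. schedules of the test compound (0.45-11.3 mg/kg; weekly per 28-day cycle, or days 1, 4, 8 ±11, 15 per 21-day cycle). Special-interest events covered retinal dysfunction symptoms and documented retinal disorders. Clustered signs were grouped as 'infusion reaction'. QTc was calculated with the Fridericia correction.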

[1] = schedules 1/2 cohort 1, 0.45 mg/kg
[2] = schedules 1/2 cohort 2, 0.9 mg/kg
[3] = schedules 1/2 cohort 3, 1.8 mg/kg
[4] = schedules 1/2 cohort 4, 3.6 mg/kg
[5] = schedules 1/2 cohort 5, 5.4 mg/kg
[6] = schedules 1/2 cohort 6, 4.8 mg/kg
[7] = schedules 1/2 cohort 7, 5.4 mg/kg
[8] = schedules 1/2 cohort 8, 7.2 mg/kg
[9] = schedules 1/2 cohort 9, 9.6 mg/kg

O=C1Nc2cc3[nH]nc(-c4ccncc4)c3cc2CN1Cc1ccccc1 [KO-947]
Total number of AESI [1]: 0 n
Total number of treatment-related TEAEs [1]: 2 n
Treatment-related TEAE: Blurred vision [1]: 0 n (%)
Treatment-related TEAE: Dermatitis acneiform [1]: 0 n (%)
Treatment-related TEAE: Fatigue [1]: 1 (100) n (%)
Treatment-related TEAE: Headache [1]: 0 n (%)
Treatment-related TEAE: Nausea [1]: 0 n (%)
Treatment-related TEAE: QTc prolongation [1]: 0 n (%)
Treatment-related TEAE: Subretinal fluid [1]: 0 n (%)
Treatment-related TEAE: Vomiting [1]: 0 n (%)
AESI: Blurred vision [2]: 0 n (%)
AESI: Eye disorders [2]: 0 n (%)
AESI: Macular edema [2]: 0 n (%)
AESI: Retinal edema [2]: 0 n (%)
AESI: Subretinal fluid [2]: 0 n (%)
AESI: Vitreous floaters [2]: 0 n (%)
Patients with ≥1 AESI [2]: 0 n (%)
Patients with ≥1 treatment-related TEAE [2]: 0 n (%)
Total number of AESI [2]: 0 n
Total number of treatment-related TEAEs [2]: 0 n
Treatment-related TEAE: Blurred vision [2]: 0 n (%)
Treatment-related TEAE: Dermatitis acneiform [2]: 0 n (%)
Treatment-related TEAE: Fatigue [2]: 0 n (%)
Treatment-related TEAE: Headache [2]: 0 n (%)
Treatment-related TEAE: Nausea [2]: 0 n (%)
Treatment-related TEAE: QTc prolongation [2]: 0 n (%)
Treatment-related TEAE: Subretinal fluid [2]: 0 n (%)
Treatment-related TEAE: Vomiting [2]: 0 n (%)
AESI: Blurred vision [3]: 0 n (%)
AESI: Eye disorders [3]: 0 n (%)
AESI: Macular edema [3]: 0 n (%)
AESI: Retinal edema [3]: 0 n (%)
AESI: Subretinal fluid [3]: 0 n (%)
AESI: Vitreous floaters [3]: 0 n (%)
Patients with ≥1 AESI [3]: 0 n (%)
Patients with ≥1 treatment-related TEAE [3]: 1 (100) n (%)
Total number of AESI [3]: 0 n
Total number of treatment-related TEAEs [3]: 1 n
Treatment-related TEAE: Blurred vision [3]: 0 n (%)
Treatment-related TEAE: Dermatitis acneiform [3]: 0 n (%)
Treatment-related TEAE: Fatigue [3]: 0 n (%)
Treatment-related TEAE: Headache [3]: 0 n (%)
Treatment-related TEAE: Nausea [3]: 0 n (%)
Treatment-related TEAE: QTc prolongation [3]: 0 n (%)
Treatment-related TEAE: Subretinal fluid [3]: 0 n (%)
Treatment-related TEAE: Vomiting [3]: 0 n (%)
AESI: Blurred vision [4]: 0 n (%)
AESI: Eye disorders [4]: 0 n (%)
AESI: Macular edema [4]: 0 n (%)
AESI: Retinal edema [4]: 0 n (%)
AESI: Subretinal fluid [4]: 0 n (%)
AESI: Vitreous floaters [4]: 0 n (%)
Patients with ≥1 AESI [4]: 0 n (%)
Patients with ≥1 treatment-related TEAE [4]: 2 (67) n (%)
Total number of AESI [4]: 0 n
Total number of treatment-related TEAEs [4]: 7 n
Treatment-related TEAE: Blurred vision [4]: 0 n (%)
Treatment-related TEAE: Dermatitis acneiform [4]: 0 n (%)
Treatment-related TEAE: Fatigue [4]: 0 n (%)
Treatment-related TEAE: Headache [4]: 1 (33) n (%)
Treatment-related TEAE: Nausea [4]: 1 (33) n (%)
Treatment-related TEAE: QTc prolongation [4]: 0 n (%)
Treatment-related TEAE: Subretinal fluid [4]: 0 n (%)
Treatment-related TEAE: Vomiting [4]: 1 (33) n (%)
AESI: Blurred vision [5]: 0 n (%)
AESI: Eye disorders [5]: 0 n (%)
AESI: Macular edema [5]: 0 n (%)
AESI: Retinal edema [5]: 0 n (%)
AESI: Subretinal fluid [5]: 0 n (%)
AESI: Vitreous floaters [5]: 0 n (%)
Patients with ≥1 AESI [5]: 0 n (%)
Patients with ≥1 treatment-related TEAE [5]: 7 (100) n (%)
Total number of AESI [5]: 0 n
Total number of treatment-related TEAEs [5]: 60 n
Treatment-related TEAE: Blurred vision [5]: 4 (57) n (%)
Treatment-related TEAE: Dermatitis acneiform [5]: 0 n (%)
Treatment-related TEAE: Fatigue [5]: 1 (14) n (%)
Treatment-related TEAE: Headache [5]: 1 (14) n (%)
Treatment-related TEAE: Nausea [5]: 1 (14) n (%)
Treatment-related TEAE: QTc prolongation [5]: 1 (14) n (%)
Treatment-related TEAE: Subretinal fluid [5]: 3 (43) n (%)
Treatment-related TEAE: Vomiting [5]: 0 n (%)
AESI: Blurred vision [6]: 0 n (%)
AESI: Eye disorders [6]: 1 (25) n (%)
AESI: Macular edema [6]: 0 n (%)
AESI: Retinal edema [6]: 0 n (%)
AESI: Subretinal fluid [6]: 1 (25) n (%)
AESI: Vitreous floaters [6]: 0 n (%)
Patients with ≥1 AESI [6]: 1 (25) n (%)
Patients with ≥1 treatment-related TEAE [6]: 3 (75) n (%)
Total number of AESI [6]: 3 n
Total number of treatment-related TEAEs [6]: 25 n
Treatment-related TEAE: Blurred vision [6]: 1 (25) n (%)
Treatment-related TEAE: Dermatitis acneiform [6]: 1 (25) n (%)
Treatment-related TEAE: Fatigue [6]: 0 n (%)
Treatment-related TEAE: Headache [6]: 1 (25) n (%)
Treatment-related TEAE: Nausea [6]: 1 (25) n (%)
Treatment-related TEAE: QTc prolongation [6]: 0 n (%)
Treatment-related TEAE: Subretinal fluid [6]: 1 (25) n (%)
Treatment-related TEAE: Vomiting [6]: 0 n (%)
AESI: Blurred vision [7]: 2 (67) n (%)
AESI: Eye disorders [7]: 3 (10) n (%)
AESI: Macular edema [7]: 0 n (%)
AESI: Retinal edema [7]: 0 n (%)
AESI: Subretinal fluid [7]: 2 (67) n (%)
AESI: Vitreous floaters [7]: 1 (33) n (%)
Patients with ≥1 AESI [7]: 3 (10) n (%)
Patients with ≥1 treatment-related TEAE [7]: 3 (100) n (%)
Total number of AESI [7]: 5 n
Total number of treatment-related TEAEs [7]: 18 n
Treatment-related TEAE: Blurred vision [7]: 2 (67) n (%)
Treatment-related TEAE: Dermatitis acneiform [7]: 1 (33) n (%)
Treatment-related TEAE: Fatigue [7]: 1 (33) n (%)
Treatment-related TEAE: Headache [7]: 1 (33) n (%)
Treatment-related TEAE: Nausea [7]: 2 (67) n (%)
Treatment-related TEAE: QTc prolongation [7]: 0 n (%)
Treatment-related TEAE: Subretinal fluid [7]: 2 (67) n (%)
Treatment-related TEAE: Vomiting [7]: 1 (33) n (%)
AESI: Blurred vision [8]: 2 (40) n (%)
AESI: Eye disorders [8]: 5 (10) n (%)
AESI: Macular edema [8]: 0 n (%)
AESI: Retinal edema [8]: 1 (20) n (%)
AESI: Subretinal fluid [8]: 2 (40) n (%)
AESI: Vitreous floaters [8]: 0 n (%)
Patients with ≥1 treatment-related TEAE [8]: 5 (100) n (%)
Total number of AESI [8]: 5 n
Total number of treatment-related TEAEs [8]: 14 n
Treatment-related TEAE: Blurred vision [8]: 2 (40) n (%)
Treatment-related TEAE: Dermatitis acneiform [8]: 2 (40) n (%)
Treatment-related TEAE: Fatigue [8]: 0 n (%)
Treatment-related TEAE: Headache [8]: 0 n (%)
Treatment-related TEAE: Nausea [8]: 0 n (%)
Treatment-related TEAE: QTc prolongation [8]: 0 n (%)
Treatment-related TEAE: Subretinal fluid [8]: 2 (40) n (%)
Treatment-related TEAE: Vomiting [8]: 1 (20) n (%)
AESI: Blurred vision [9]: 8 (89) n (%)
AESI: Eye disorders [9]: 8 (89) n (%)
AESI: Macular edema [9]: 1 (11) n (%)
AESI: Retinal edema [9]: 1 (11) n (%)
AESI: Subretinal fluid [9]: 3 (33) n (%)
AESI: Vitreous floaters [9]: 1 (11) n (%)
Patients with ≥1 AESI [9]: 8 (89) n (%)
Patients with ≥1 treatment-related TEAE [9]: 8 (89) n (%)
Total number of AESI [9]: 16 n
Total number of treatment-related TEAEs [9]: 39 n
Treatment-related TEAE: Blurred vision [9]: 8 (89) n (%)
Treatment-related TEAE: Dermatitis acneiform [9]: 1 (11) n (%)
Treatment-related TEAE: Fatigue [9]: 1 (11) n (%)
Treatment-related TEAE: Headache [9]: 0 n (%)
Treatment-related TEAE: Nausea [9]: 1 (11) n (%)
Treatment-related TEAE: QTc prolongation [9]: 4 (44) n (%)
Treatment-related TEAE: Subretinal fluid [9]: 3 (33) n (%)
Treatment-related TEAE: Vomiting [9]: 2 (22) n (%)
AESI: Blurred vision (schedules 1/2 total N = 34): 12 (35) n (%)
AESI: Eye disorders (schedules 1/2 total N = 34): 17 (50) n (%)
AESI: Macular edema (schedules 1/2 total N = 34): 1 (3) n (%)
AESI: Retinal edema (schedules 1/2 total N = 34): 2 (6) n (%)
AESI: Subretinal fluid (schedules 1/2 total N = 34): 8 (24) n (%)
AESI: Vitreous floaters (schedules 1/2 total N = 34): 2 (6) n (%)
Patients with ≥1 AESI (schedules 1/2 total N = 34): 17 (50) n (%)
Patients with ≥1 treatment-related TEAE (schedules 1/2 total N = 34): 30 (88) n (%)
Total number of AESI (schedules 1/2 total N = 34): 29 n
Total number of treatment-related TEAEs (schedules 1/2 total N = 34): 166 n
Treatment-related TEAE: Blurred vision (schedules 1/2 total N = 34): 17 (50) n (%)
Treatment-related TEAE: Dermatitis acneiform (schedules 1/2 total N = 34): 5 (15) n (%)
Treatment-related TEAE: Fatigue (schedules 1/2 total N = 34): 4 (12) n (%)
Treatment-related TEAE: Headache (schedules 1/2 total N = 34): 4 (12) n (%)
Treatment-related TEAE: Nausea (schedules 1/2 total N = 34): 6 (18) n (%)
Treatment-related TEAE: QTc prolongation (schedules 1/2 total N = 34): 5 (15) n (%)
Treatment-related TEAE: Subretinal fluid (schedules 1/2 total N = 34): 11 (32) n (%)
Treatment-related TEAE: Vomiting (schedules 1/2 total N = 34): 5 (15) n (%)
grade ≥3 TEAE: QTc prolongation on ECG (schedules 1 and 2): 9%
grade ≥3 TEAE: hypokalemia (schedules 1 and 2): 6%
grade ≥3 TEAE: increased blood alkaline phosphatase (schedules 1 and 2): 6%
grade ≥3 TEAE: increased gamma-glutamyl transferase (schedules 1 and 2): 15%
grade ≥3 TEAE: lymphopenia (schedules 1 and 2): 6%
grade ≥3 TEAE: rash (schedules 1 and 2): 6%
patients discontinued owing to AEs (schedules 1 and 2): 3%
patients with at least one AESI (schedules 1 and 2): 50%
patients with grade ≥3 TEAEs (schedules 1 and 2): 50%
treatment-related QTc prolongation (schedules 1 and 2): 15%
treatment-related blurred vision (schedules 1 and 2): 50%
treatment-related dermatitis acneiform (schedules 1 and 2): 15%
treatment-related fatigue (schedules 1 and 2): 12%
treatment-related headache (schedules 1 and 2): 12%
treatment-related nausea (schedules 1 and 2): 18%
treatment-related subretinal fluid (schedules 1 and 2): 32%
treatment-related vomiting (schedules 1 and 2): 15%
